{"source": "ChEMBL document CHEMBL1121975", "about": "“Effect of N,N'-diethyl-1,2-bis(2,6-dichloro-4-hydroxyphenyl)ethylenediamines on the 7,12-dimethylbenz[a]anthracene-induced mammary carcinoma of the rat” (1982)", "key": {"[1]": {"species_on_record": "Rattus norvegicus", "assay": "(§1) Partial remission of DMBA-induced mammary carcinoma in rats", "format": "functional", "summary_of_the_method": "(§2)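 Sprague-Dawley rats bearing DMBA-induced mammary tumours, randomized in groups of 10 between days 35 and 70 after induction. Dosing was sc in olive oil at 2 or 6 mg/kg: a single dose daily Monday–Thursday and a double dose Friday, for 4 weeks. Tumour number was taken at test start. Complete remission = not palpable; partial = ≤50% of initial size; static = 51-150% of initial size.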"}, "[2]": {"species_on_record": "Rattus norvegicus", "assay": "as §1", "format": "functional", "summary_of_the_method": "as §2", "remark": "listed apart in the source"}, "[3]": {"system": "Rattus norvegicus", "assay": "Complete remission of DMBA-induced mammary carcinoma in rats at 6 mg/kg dose", "format": "functional", "summary_of_the_method": "as §2"}, "[4]": {"system": "Rattus norvegicus", "assay": "Progression of DMBA-induced mammary carcinoma in rats at 6 mg/kg dose", "format": "functional", "summary_of_the_method": "as §2"}, "[5]": {"system": "Rattus norvegicus", "assay": "Complete remission of DMBA-induced mammary carcinoma in rats at 2 mg/kg dose", "format": "functional", "summary_of_the_method": "as §2"}, "[6]": {"species_on_record": "Rattus norvegicus", "assay": "(§3) Increased total tumor area (>150%) in DMBA-induced mammary carcinoma in rats", "format": "functional", "summary_of_the_method": "as §2"}, "[7]": {"species_on_record": "Rattus norvegicus", "assay": "(§4) Unchanged total tumor area (51-150%) in DMBA-induced mammary carcinoma in rats", "format": "functional", "summary_of_the_method": "as §2"}, "[8]": {"system": "Rattus norvegicus", "assay": "Progression of DMBA-induced mammary carcinoma in rats at 2 mg/kg dose", "format": "functional", "summary_of_the_method": "as §2"}, "[9]": {"system": "Rattus norvegicus", "assay": "Change in body weight in rats after 7 days at 6 mg/kg dose", "format": "functional"}, "[10]": {"system": "Rattus norvegicus", "assay": "Tumour number in DMBA-induced mammary carcinoma in rats at 6 mg/kg dose", "format": "functional", "summary_of_the_method": "as §2"}, "[11]": {"species_on_record": "Rattus norvegicus", "assay": "as §4", "format": "functional", "summary_of_the_method": "as §2", "remark": "listed apart in the source"}, "[12]": {"species_on_record": "Rattus norvegicus", "assay": "as §3", "format": "functional", "summary_of_the_method": "as §2", "remark": "listed apart in the source"}, "[13]": {"system": "Rattus norvegicus", "assay": "Tumour number in DMBA-induced mammary carcinoma in rats at 2 mg/kg dose", "format": "functional", "summary_of_the_method": "as §2"}, "[14]": {"system": "Rattus norvegicus", "assay": "Change in body weight in rats after 7 days at 2 mg/kg dose", "format": "functional"}, "[15]": {"target": "Estrogen receptor (Bos taurus) (UniProt Q9XSB5+P49884)", "assay": "Displacement of [3H]- estradiol from calf uterine estrogen receptor", "format": "protein assay", "summary_of_the_method": "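Competitive binding with calf uterine cytosol as the estrogen receptor source, [3H]estradiol as tracer, and dextran-charcoal separation. RBA = (molar concentration of E2 / molar concentration of inhibitor needed to reduce bound [3H]E2 by 50%) × 100, with 17β-estradiol = 100.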"}, "[16]": {"species_on_record": "Rattus norvegicus", "assay": "as §3", "format": "functional", "summary_of_the_method": "as §2", "remark": "listed apart in the source"}}, "data": [{"smiles": "CCNC(c1c(Cl)cc(O)cc1Cl)C(NCC)c1c(Cl)cc(O)cc1Cl", "note": "(racemic) [listing 1 of 2 here]", "values": [{"measurement": "Partial remission", "setting": "[1]", "result": 26, "unit": "%"}, {"measurement": "Partial remission", "setting": "[2]", "result": 11, "unit": "%"}, {"measurement": "Complete remission", "setting": "[3]", "result": 35, "unit": "%"}, {"measurement": "New tumors", "setting": "[4]", "result": 15}, {"measurement": "Complete remission", "setting": "[5]", "result": 14, "unit": "%"}, {"measurement": "Progressed tumors", "setting": "[6]", "result": 54, "unit": "%"}, {"measurement": "Static tumors", "setting": "[7]", "result": 21, "unit": "%"}, {"measurement": "New tumors", "setting": "[8]", "result": 18}, {"measurement": "Change of body weight", "setting": "[9]", "result": -2, "unit": "%"}, {"measurement": "Change of tumor area", "setting": "[9]", "result": -24, "unit": "%"}, {"measurement": "No. of tumors", "setting": "[10]", "result": 28}, {"measurement": "Static tumors", "setting": "[11]", "result": 23, "unit": "%"}, {"measurement": "Progressed tumors", "setting": "[12]", "result": 16, "unit": "%"}, {"measurement": "No. of tumors", "setting": "[13]", "result": 34}, {"measurement": "Change of body weight", "setting": "[14]", "result": 0, "unit": "%"}, {"measurement": "Change of tumor area", "setting": "[14]", "result": 282, "unit": "%"}]}, {"smiles": "CCCNC(c1c(Cl)cc(O)cc1Cl)C(NCCC)c1c(Cl)cc(O)cc1Cl", "note": "(racemic)", "values": [{"measurement": "relative binding affinity (RBA)", "setting": "[15]", "result": 1}]}, {"smiles": "CCNC(c1c(Cl)cc(O)cc1Cl)C(NCC)c1c(Cl)cc(O)cc1Cl", "note": "(racemic) [listing 2 of 2 here]", "values": [{"measurement": "relative binding affinity (RBA)", "setting": "[15]", "result": 2.1}]}, {"smiles": "CNC(c1c(Cl)cc(O)cc1Cl)C(NC)c1c(Cl)cc(O)cc1Cl", "note": "(racemic)", "values": [{"measurement": "relative binding affinity (RBA)", "setting": "[15]", "result": 1.3}]}, {"smiles": "CCNC(c1c(Cl)cc(O)cc1Cl)C(NCC)c1c(Cl)cc(O)cc1Cl", "note": "(stereo in doubt) [listing 1 of 2 here]", "values": [{"measurement": "Partial remission", "setting": "[1]", "result": 53, "unit": "%"}, {"measurement": "Partial remission", "setting": "[2]", "result": 14, "unit": "%"}, {"measurement": "Complete remission", "setting": "[3]", "result": 28, "unit": "%"}, {"measurement": "New tumors", "setting": "[4]", "result": 6}, {"measurement": "Complete remission", "setting": "[5]", "result": 50, "unit": "%"}, {"measurement": "Static tumors", "setting": "[7]", "result": 10, "unit": "%"}, {"measurement": "Progressed tumors", "setting": "[16]", "result": 26, "unit": "%"}, {"measurement": "New tumors", "setting": "[8]", "result": 7}, {"measurement": "Change of body weight", "setting": "[9]", "result": -4, "unit": "%"}, {"measurement": "Change of tumor area", "setting": "[9]", "result": -74, "unit": "%"}, {"measurement": "No. of tumors", "setting": "[10]", "result": 26}, {"measurement": "Static tumors", "setting": "[11]", "result": 16, "unit": "%"}, {"measurement": "Progressed tumors", "setting": "[12]", "result": 3, "unit": "%"}, {"measurement": "No. of tumors", "setting": "[13]", "result": 35}, {"measurement": "Change of body weight", "setting": "[14]", "result": -6, "unit": "%"}, {"measurement": "Change of tumor area", "setting": "[14]", "result": 29, "unit": "%"}]}, {"smiles": "CCCNC(c1c(Cl)cc(O)cc1Cl)C(NCCC)c1c(Cl)cc(O)cc1Cl", "note": "(stereo in doubt)", "values": [{"measurement": "relative binding affinity (RBA)", "setting": "[15]", "result": 8.2}]}, {"smiles": "CCNC(c1c(Cl)cc(O)cc1Cl)C(NCC)c1c(Cl)cc(O)cc1Cl", "note": "(stereo in doubt) [listing 2 of 2 here]", "values": [{"measurement": "relative binding affinity (RBA)", "setting": "[15]", "result": 8.6}]}, {"smiles": "CNC(c1c(Cl)cc(O)cc1Cl)C(NC)c1c(Cl)cc(O)cc1Cl", "note": "(stereo in doubt)", "values": [{"measurement": "relative binding affinity (RBA)", "setting": "[15]", "result": 2.3}]}]}
